Published values pooled from the literature.
Each line is one published result; the experiments were not run side by side.
Target: Dual specificity protein kinase CLK1 (CLK1, Homo sapiens, UniProt P49759)

Cc1nc(Cc2cccc(C(F)(F)F)c2)sc1-c1ccc(C(N)=O)nc1 — remaining binding (cell-free assay; competition with immobilised ligand; 1 µM): 83%
COc1cc2c(Nc3ccc(Br)cc3F)ncnc2cc1OCC1CCN(C)CC1 — remaining signal (cell-free assay; 0.5 µM): 105%
CCCS(=O)(=O)Nc1ccc(F)c(C(=O)c2c[nH]c3ncc(-c4ccc(Cl)cc4)cc23)c1F — inhibition (enzyme activity; inhibitor; 1 µM): < 10%
N#CCCc1ccc2c(c1)-c1[nH]c3ccc([N+](=O)[O-])cc3c1CC(=O)N2 — remaining signal (cell-free assay; 0.5 µM): 99.6%
Cc1sc(C(=O)NC2COC2)cc1-n1cc(NC(=O)Nc2c(F)cccc2Cl)cn1 — remaining activity (enzyme activity; inhibitor; 10 µM): 98.4%
COc1cc2ncnc(Nc3ccc(Oc4ccccc4)cc3C)c2cc1OC — inhibition (enzyme activity; inhibitor; 1 µM): 3%
CNC(=O)Nc1ccc2c(c1)CC[C@@]21OC(=O)N(CC(=O)N(Cc2ccc(F)cc2)[C@@H](C)C(F)(F)F)C1=O — remaining binding (cell-free assay; competition with immobilised ligand; 1 µM): 69%
CC(C)(C)c1nc(-c2cccc(NS(=O)(=O)c3c(F)cccc3F)c2F)c(-c2ccnc(N)n2)s1 — remaining activity (enzyme activity; inhibitor; radiometric; 1 µM): 89%
Cn1cnc(Br)c1C1=CN(c2ncnc3[nH]cnc23)CCS1 — inhibition (enzyme activity; inhibitor; radiometric; 2 µM): 96.1%
CNCc1ccccc1-c1csc([C@H](C)Nc2nc(C)nc3cc(OC)c(OC)cc23)c1 — remaining binding (cell-free assay; competition with immobilised ligand; 1 µM): 95%
COc1cc(Cl)c(C(=O)N[C@@H](CN[C@H]2CC[C@@H](N)CC2)Cc2ccc(C#N)cc2)cc1-c1ccc(CN[C@H](C)c2ccc(C)cc2)o1 — remaining activity (enzyme activity; inhibitor; 1 µM): 91%
CNC(=O)c1ccc(Nc2ncc(C(F)(F)F)c(NCc3nccnc3N(C)S(C)(=O)=O)n2)cc1 — remaining binding (cell-free assay; competition with immobilised ligand; 0.1 µM): 23%
COc1cc(-c2cc(-c3ccc(N4CCNCC4)cc3)cnc2C)cc(OC)c1OC — inhibition (enzyme activity; inhibitor; 1 µM): 1%
Cc1ccc(NC(=O)c2ccc(C)c(C(F)(F)F)c2)cc1C#Cc1nn(C2CCC(O)CC2)c2ncnc(N)c12 (stereo not shown) — remaining signal (cell-free assay; 10 µM): 64%
Cc1cc(-n2nc(Cc3cc(F)cc(C(F)(F)F)c3)nc2C)ccc1C(N)=O — remaining binding (cell-free assay; competition with immobilised ligand; 1 µM): 86%
C#Cc1cccc(Nc2ncnc3cc(OCCOC)c(OCCOC)cc23)c1 — remaining signal (cell-free assay; 0.5 µM): 107%
c1nc2c(Nc3ccc4c(c3)OCCO4)nc(Nc3ccc4c(c3)OCCO4)nc2[nH]1 — activity vs control (enzyme activity; inhibitor; 10 µM): 2.2%
CC(=O)N1CCC(c2ccc(C(=O)NC(=N)N)cc2C(F)(F)F)CC1 — remaining binding (cell-free assay; competition with immobilised ligand; 1 µM): 100%
CCN(CC)CCNC(=O)c1c(C)[nH]c(/C=C2\C(=O)Nc3ccc(F)cc32)c1C — remaining signal (cell-free assay; 0.5 µM): 23.3%
O=C(O)c1cc(-c2ccc(C3CCNCC3)cc2)c2ccc(-c3ccc(C(F)(F)F)cc3)cc2c1 — remaining binding (cell-free assay; competition with immobilised ligand; 1 µM): 100%
Cc1ccc(C(=O)Nc2ccc(CN3CCN(C)CC3)c(C(F)(F)F)c2)cc1C#Cc1cnc2cccnn12 — remaining activity (enzyme activity; inhibitor; 23.5 nM): 38%
Nc1ncnc2occ(-c3ccc(NC(=O)Nc4cc(C(F)(F)F)ccc4F)cc3)c12 — remaining signal (cell-free assay; inhibitor; 20 µM): 0.65%
